ChEMBL document CHEMBL1649465, “In vitro activity of ceftaroline alone and in combination against clinical isolates of resistant gram-negative pathogens, including beta-lactamase-producing Enterobacteriaceae and Pseudomonas aeruginosa” (2009)
≈ marks a conversion by molar mass, not a printed value. Calls of active or inactive are those of the source. The rule behind the calls is not given here.

Assays:
[1] = tested on: Klebsiella pneumoniae; test: Antimicrobial activity against Klebsiella pneumoniae isolate 5427 by broth microdilution method; assay type: functional
[2] = tested on: Pseudomonas aeruginosa; test: Bactericidal activity against Pseudomonas aeruginosa isolate 1037 at 1/4 times MIC after 24 hrs by time kill analysis; assay type: functional, organism-based
Outline: (§1)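 Duplicate 24-h time-kill of the drug combination, each agent at one-fourth its MIC. […] Counts were taken by spiral plating after dilution in cold saline.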

[3] = tested on: Pseudomonas aeruginosa; test: Bactericidal activity against Pseudomonas aeruginosa isolate 956 at 1/4 times MIC after 24 hrs by time kill analysis; assay type: functional, organism-based; outline: as §1
[4] = tested on: Escherichia coli; test: Bactericidal activity against Escherichia coli isolate 5411 at 1/4 times MIC after 24 hrs by time kill analysis; assay type: functional, organism-based
Outline: (§2)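 Duplicate time-kill assays in 2-ml cultures of Mg/Ca-supplemented Mueller-Hinton broth. […] Samples taken at 0, 1, 2, 4, 8 and 24 h, serially diluted in cold 0.9% NaCl and spiral-plated for colony counts. Detection limit 2 log10 CFU/ml. Reported as decrease in log10 CFU/ml (mean ± SD).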

[5] = tested on: Pseudomonas aeruginosa; test: Bactericidal activity against Pseudomonas aeruginosa isolate 796 at 1/4 times MIC after 24 hrs by time kill analysis; assay type: functional, organism-based; outline: as §1
[6] = tested on: Pseudomonas aeruginosa; test: Antimicrobial activity against Pseudomonas aeruginosa isolate 796 by broth microdilution method; assay type: functional
[7] = tested on: Escherichia coli; test: Bactericidal activity against Escherichia coli isolate 5401 at 1/4 times MIC after 24 hrs by time kill analysis; assay type: functional, organism-based; outline: as §2
[8] = tested on: Escherichia coli; test: Antimicrobial activity against ESBL-producing Escherichia coli by broth microdilution method; assay type: functional
[9] = tested on: Escherichia coli; test: Antimicrobial activity against Escherichia coli isolate 5401 by broth microdilution method; assay type: functional
[10] = tested on: Pseudomonas aeruginosa; test: Bactericidal activity against Pseudomonas aeruginosa isolate 1019 at 1/4 times MIC after 24 hrs by time kill analysis; assay type: functional, organism-based; outline: as §1
[11] = tested on: Klebsiella pneumoniae; test: Bactericidal activity against Klebsiella pneumoniae isolate 5436 at 1/4 times MIC after 24 hrs by time kill analysis; assay type: functional, organism-based; outline: as §1
[12] = tested on: Klebsiella pneumoniae; test: Bactericidal activity against Klebsiella pneumoniae isolate 5427 at 1/4 times MIC after 24 hrs by time kill analysis; assay type: functional, organism-based; outline: as §2
[13] = tested on: Enterobacter cloacae; test: Antimicrobial activity against Enterobacter cloacae isolate 4073 by broth microdilution method; assay type: functional
[14] = tested on: Escherichia coli; test: Antimicrobial activity against Escherichia coli isolate 5411 by broth microdilution method; assay type: functional
[15] = tested on: Pseudomonas aeruginosa; test: Antimicrobial activity against Pseudomonas aeruginosa by broth microdilution method; assay type: functional
[16] = tested on: Klebsiella pneumoniae; test: Antimicrobial activity against ESBL-producing Klebsiella pneumoniae by broth microdilution method; assay type: functional
[17] = tested on: Enterobacter cloacae; test: Antimicrobial activity against […] Enterobacter cloacae by broth microdilution method; assay type: functional
[18] = tested on: Klebsiella pneumoniae; test: Antimicrobial activity against Klebsiella pneumoniae isolate 5436 by broth microdilution method; assay type: functional
[19] = tested on: Enterobacter cloacae; test: Antimicrobial activity against Enterobacter cloacae isolate 5420 by broth microdilution method; assay type: functional
[20] = tested on: Pseudomonas aeruginosa; test: Antimicrobial activity against Pseudomonas aeruginosa isolate 1037 by broth microdilution method; assay type: functional
[21] = tested on: Pseudomonas aeruginosa; test: Antimicrobial activity against Pseudomonas aeruginosa isolate 956 by broth microdilution method; assay type: functional
[22] = tested on: Pseudomonas aeruginosa; test: Antimicrobial activity against Pseudomonas aeruginosa isolate 1019 by broth microdilution method; assay type: functional

Structure (SMILES)	MBC [1] [µg/mL]	MIC [1] [µg/mL]	inhibition [2]	inhibition [3]	inhibition [4]	inhibition [5]	MIC [6] [µg/mL]	inhibition [7]	MBC [8] [µg/mL]	MBC [9] [µg/mL]	MIC [9] [µg/mL]	inhibition [10]	inhibition [11]	inhibition [12]	MBC [14] [µg/mL]	MIC [14] [µg/mL]	MBC [16] [µg/mL]	MIC [16] [µg/mL]	MIC [18] [µg/mL]	MIC [21] [µg/mL]	further results
CO/N=C(\C(=O)N[C@@H]1C(=O)N2C(C(=O)[O-])=C(C[N+]3(C)CCCC3)CS[C@H]12)c1csc(N)n1	1 (≈ 2.08 µM)	0.5 (≈ 1.04 µM)	inactive	inactive	inactive	inactive	8 (≈ 16.6 µM)	inactive	0.25 (≈ 0.52 µM)	4 (≈ 8.32 µM)	4 (≈ 8.32 µM)	inactive	inactive	inactive							
NCC[C@H](O)C(=O)N[C@@H]1C[C@H](N)[C@@H](O[C@H]2O[C@H](CN)[C@@H](O)[C@H](O)[C@H]2O)[C@H](O)[C@H]1O[C@H]1O[C@H](CO)[C@@H](O)[C@H](N)[C@H]1O [AMIKACIN]	2 (≈ 3.42 µM)	2 (≈ 3.42 µM)	inactive	inactive	inactive	inactive	16 (≈ 27.3 µM)	inactive	4 (≈ 6.83 µM)	4 (≈ 6.83 µM)	2 (≈ 3.42 µM)	inactive	inactive	inactive	16 (≈ 27.3 µM)	8 (≈ 13.7 µM)	1 (≈ 1.71 µM)	1 (≈ 1.71 µM)	1 (≈ 1.71 µM)	4 (≈ 6.83 µM)	MBC [13]: 8 µg/mL (≈ 13.7 µM); MIC [13]: 1 µg/mL (≈ 1.71 µM); MBC [15]: 2 µg/mL (≈ 3.42 µM); MIC [15]: 2 µg/mL (≈ 3.42 µM); MBC [17]: 1 µg/mL (≈ 1.71 µM); MIC [17]: 0.5 µg/mL (≈ 0.854 µM); MBC [18]: 2 µg/mL (≈ 3.42 µM); MBC [6]: 32 µg/mL (≈ 54.6 µM); MBC [19]: 2 µg/mL (≈ 3.42 µM); MIC [19]: 1 µg/mL (≈ 1.71 µM); MIC [8]: 1 µg/mL (≈ 1.71 µM); MBC [20]: 4 µg/mL (≈ 6.83 µM); MIC [20]: 2 µg/mL (≈ 3.42 µM); MBC [21]: 64 µg/mL (≈ 109 µM); MBC [22]: 4 µg/mL (≈ 6.83 µM); MIC [22]: 4 µg/mL (≈ 6.83 µM)
C[C@H]1[C@H](NC(=O)/C(=N\OC(C)(C)C(=O)O)c2csc(N)n2)C(=O)N1S(=O)(=O)O [AZTREONAM]	1 (≈ 2.3 µM)	0.5 (≈ 1.15 µM)	inactive	inactive	inactive	inactive		inactive	> 0.125	0.25 (≈ 0.574 µM)	0.25 (≈ 0.574 µM)	inactive	inactive	inactive	32 (≈ 73.5 µM)	8 (≈ 18.4 µM)	> 0.5	> 0.25	64 (≈ 147 µM)	8 (≈ 18.4 µM)	MIC [8]: > 0.125 µg/mL
C[C@H]1COc2c(N3CCN(C)CC3)c(F)cc3c(=O)c(C(=O)O)cn1c23.C[C@H]1COc2c(N3CCN(C)CC3)c(F)cc3c(=O)c(C(=O)O)cn1c23.O [LEVOFLOXACIN]	2	0.25	inactive	inactive	inactive	inactive		inactive	0.06	32	32	inactive	inactive	inactive	16	8	> 0.25	> 0.25	4	0.5	MBC [13]: 0.06 µg/mL; MIC [13]: 0.06 µg/mL; MBC [15]: 0.5 µg/mL; MIC [15]: 0.25 µg/mL; MBC [17]: 0.03 µg/mL; MIC [17]: 0.03 µg/mL; MBC [18]: 4 µg/mL; MBC [6]: 2 µg/mL; MBC [19]: 0.06 µg/mL; MIC [19]: 0.06 µg/mL; MBC [20]: 0.5 µg/mL; MIC [20]: 0.25 µg/mL; MBC [21]: 1 µg/mL; MBC [22]: 1 µg/mL; MIC [22]: 0.5 µg/mL
C[C@@H](O)[C@H]1C(=O)N2C(C(=O)O)=C(S[C@@H]3CN[C@H](C(=O)N(C)C)C3)[C@H](C)[C@H]12 [MEROPENEM]	16 (≈ 41.7 µM)	4 (≈ 10.4 µM)	inactive	inactive	inactive	inactive	1 (≈ 2.61 µM)	inactive	0.06 (≈ 0.156 µM)	0.06 (≈ 0.156 µM)	0.06 (≈ 0.156 µM)	inactive	inactive	inactive	0.06 (≈ 0.156 µM)	0.06 (≈ 0.156 µM)	0.06 (≈ 0.156 µM)	0.03 (≈ 0.0782 µM)	0.06 (≈ 0.156 µM)	0.25 (≈ 0.652 µM)	MBC [13]: 0.5 µg/mL (≈ 1.3 µM); MIC [13]: 0.25 µg/mL (≈ 0.652 µM); MBC [15]: 0.125 µg/mL (≈ 0.326 µM); MIC [15]: 0.125 µg/mL (≈ 0.326 µM); MBC [17]: 0.03 µg/mL (≈ 0.0782 µM); MIC [17]: 0.03 µg/mL (≈ 0.0782 µM); MBC [18]: 0.06 µg/mL (≈ 0.156 µM); MBC [6]: 2 µg/mL (≈ 5.22 µM); MBC [19]: 0.125 µg/mL (≈ 0.326 µM); MIC [19]: 0.125 µg/mL (≈ 0.326 µM); MIC [8]: 0.03 µg/mL (≈ 0.0782 µM); MBC [20]: 1 µg/mL (≈ 2.61 µM); MIC [20]: 0.5 µg/mL (≈ 1.3 µM); MBC [21]: 2 µg/mL (≈ 5.22 µM); MBC [22]: 2 µg/mL (≈ 5.22 µM); MIC [22]: 1 µg/mL (≈ 2.61 µM)
CN(C)c1cc(NC(=O)CNC(C)(C)C)c(O)c2c1C[C@H]1C[C@H]3[C@H](N(C)C)C(O)=C(C(N)=O)C(=O)[C@@]3(O)C(O)=C1C2=O [TIGECYCLINE]	2 (≈ 3.41 µM)	0.5 (≈ 0.854 µM)	inactive	inactive	inactive	inactive	32 (≈ 54.6 µM)	inactive	0.06 (≈ 0.102 µM)	1 (≈ 1.71 µM)	0.5 (≈ 0.854 µM)	inactive	inactive	inactive	0.5 (≈ 0.854 µM)	0.125 (≈ 0.213 µM)	0.5 (≈ 0.854 µM)	0.125 (≈ 0.213 µM)	0.125 (≈ 0.213 µM)	16 (≈ 27.3 µM)	MBC [13]: 2 µg/mL (≈ 3.41 µM); MIC [13]: 0.5 µg/mL (≈ 0.854 µM); MBC [15]: 8 µg/mL (≈ 13.7 µM); MIC [15]: 2 µg/mL (≈ 3.41 µM); MBC [17]: 0.5 µg/mL (≈ 0.854 µM); MIC [17]: 0.25 µg/mL (≈ 0.427 µM); MBC [18]: 1 µg/mL (≈ 1.71 µM); MBC [6]: 32 µg/mL (≈ 54.6 µM); MBC [19]: 2 µg/mL (≈ 3.41 µM); MIC [19]: 0.5 µg/mL (≈ 0.854 µM); MIC [8]: 0.06 µg/mL (≈ 0.102 µM); MBC [20]: 32 µg/mL (≈ 54.6 µM); MIC [20]: 8 µg/mL (≈ 13.7 µM); MBC [21]: 128 µg/mL (≈ 219 µM); MBC [22]: 8 µg/mL (≈ 13.7 µM); MIC [22]: 2 µg/mL (≈ 3.41 µM)
